This note sets out measurements from the RNAGym collection of RNA variant scans (doi:10.1126/science.aae0568).

B1: tRNA (parent)
chain: GUUCCGUUGGCGUAAUGGUAACGCGUCUCCCUCCUAAGGAGAAGACUGCGGGUUCGAGUCCCGUACGGAACG

Variants at the floor of the assay were thinned out. Bounds are passed on as bounds.

The variants in this data set derive from B1. Briefly: yeast fitness relative to wild type (ratio to wild type); higher = fitter; tRNA-Arg(CCU), competitive growth, 37 C, YPD. The method in brief:
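Start and end populations of a pooled competition were compared by 100-nucleotide paired-end sequencing of gene amplicons. The Saccharomyces cerevisiae strains carried tRNA-Arg(CCU) gene variants at the native genomic locus, synthesised with a 3% per-site mutation rate at 69 sites, and competed in YPD at 37°C for 24 hours in six parallel replicates. Darwinian fitness relative to wild type was based on the change in genotype frequencies. Genotypes required ≥ 100 starting reads, and estimates < 0.5 were set to 0.5.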
As to G6C C11G A21G C29G A40C, the yeast fitness is at most 0.5.

Take C5A C24G A69U: the yeast fitness was determined as 0.578. As for A42C U54A, the yeast fitness was determined as 0.567.

Regarding G48A C49A G67U, the yeast fitness is 0.572.

As to C22U G48A A65U, the yeast fitness is 0.773. For the variant U8A A21G C27U G52C, the yeast fitness was at most 0.5. With A36C C49U C55U, the yeast fitness stood at 0.643.

Consider C4A A15G C62U, for which the yeast fitness was 0.594. Regarding G44C C49G U59A, the yeast fitness was at most 0.5. With G6C C11G C33U, the yeast fitness was at most 0.5. As to C29A A40U U47A, the yeast fitness amounted to 0.772. As for U64G, the figure is 0.993. Turning to A14C U16C A21G C29A C34U A69U, the yeast fitness is at most 0.5. For the variant G12A C33U G63A, the yeast fitness was at most 0.5.

As to A21U C34G U35C, the yeast fitness is 0.785. Take U7C G44C: the yeast fitness worked out at 0.84.

As to U35A A40U, the yeast fitness turned out to be 0.718.

For C11A C61G, the yeast fitness was at most 0.5. Turning to G10U U13A, the yeast fitness is 0.675.

C46A C60U: the yeast fitness was determined as 0.83. Consider A21U A43G, for which the yeast fitness was determined as 0.752.

Take C33G C66G A70G: the yeast fitness was found to be 0.54.

On to A40U U53A, for which the yeast fitness worked out at 0.774. Turning to C5G C30G A65C C66U, the yeast fitness is at most 0.5. C27U U32C C46G: the yeast fitness amounted to 0.765. C24U A45C: the yeast fitness was found to be 0.971. The value for A14U U26G C49G was at most 0.5. In the case of G23A C33G U47A G68A, the yeast fitness was 0.539. In the case of C11U A20C C22G, the yeast fitness is 0.576. As for U2C A42U C62U, the figure is 0.571; as for U2A G17C, 0.603. Consider A21U A36C G39A, for which the yeast fitness was determined as 0.58. As for U28C U32A G44A A57C, the figure is at most 0.5; as for G41C A42G G51A, 0.538; as for G41C G48A, 0.981.

Regarding G10C C24U C29A A45U C46G U47A G50A, the yeast fitness was found to be 0.702. For U3A C61U, the yeast fitness was found to be 0.924. Take U19G A65U: the yeast fitness was 0.99. In the case of A40G G44A A70G, the yeast fitness was 0.567. Regarding A15G C24A C46A, the yeast fitness is 0.64. G9C A21G U64A: the yeast fitness is at most 0.5. On to U3G A37U G63A C66U, for which the yeast fitness was at most 0.5. For the variant A20G C55U, the yeast fitness was determined as 0.82. As to C4A U32G A45G A69U, the yeast fitness is at most 0.5.

In the case of C31G G41A U53C, the yeast fitness is 0.52. Take U16A A42C A69U: the yeast fitness was 0.505. For the variant U26G C30G, the yeast fitness was found to be 0.6. U3C U8C: the yeast fitness was 0.906. As for U7A G39C A43C G44C U47C C61U, the yeast fitness is at most 0.5. For the variant G18C G23A G25C U35C A37G A43C C55G G68A, the yeast fitness is at most 0.5. Regarding C27U A40G U64A, the yeast fitness was at most 0.5. Turning to A21U A42U C66U, the yeast fitness was at most 0.5. In the case of C46U G58A C62U, the yeast fitness is 0.665. Take A15G G39C A69C: the yeast fitness is 0.624. C4U G41A: the yeast fitness came to 1.02. U3A C30U U54A: the yeast fitness is at most 0.5.

As for C49A C60U G68C, the yeast fitness is at most 0.5. As for U3A C55U, the figure is 0.876; as for G10C C22A C24G G51C C62U, at most 0.5; as for A14C U16C G51C G58A, 0.528. C33G A45C U54C: the yeast fitness was at most 0.5. Consider G10U U26C G39A A65C, for which the yeast fitness was at most 0.5.

In the case of C5U U19A A21G A43C G51C, the yeast fitness was at most 0.5.

Regarding C5A G48C G67C, the yeast fitness was determined as 0.591. With U28G C29U A45C, the yeast fitness was at most 0.5. For the variant A42G A65G, the yeast fitness amounted to 0.735. As for C22U C34A G56C A57U, the figure is at most 0.5; as for C5U C55G C66U A69U, at most 0.5. In the case of C4G A43U G44C, the yeast fitness is 0.531. The value for U7G A40U was 0.985; that for G25A U28A C61U G67C was at most 0.5. Take C34A G50C: the yeast fitness stood at 0.667. Regarding C24G C31G G50A, the yeast fitness is 0.522. In the case of A14U C30G A40G C66U, the yeast fitness was at most 0.5. For C11A C27U G44C, the yeast fitness is 0.572. Turning to U3C A45U G51C, the yeast fitness came out at 0.574. Turning to C11G A15C G38C C49G, the yeast fitness was at most 0.5. The value for C4G G41A was 0.768; that for U13C A14U C61A was at most 0.5; that for U8C C22A A42U U54C C66G was at most 0.5. Consider C27G C29G C30U, for which the yeast fitness was at most 0.5. Regarding C11A G68U, the yeast fitness was 0.54. The value for A37U A45U C62G was at most 0.5.

Consider C5A A42G G63C, for which the yeast fitness came out at 0.59.

On to G25A U28C, for which the yeast fitness was 0.891. As for G9A C29U U59G A65C, the figure is at most 0.5. The value for A15C C31G was 0.632. On to U16G A36G A65G, for which the yeast fitness is at most 0.5. Take A15C C33U U47G C49U G52C A70G: the yeast fitness is 0.585.

Consider A20G G50A, for which the yeast fitness is 0.905. With U2A A45C G58A C61U, the yeast fitness was at most 0.5.

Take U2G C22A G25A G56A: the yeast fitness is at most 0.5. As for U16C C27G, the figure is 0.727; as for U7C C22A A45C C46U, at most 0.5; as for C11U C22G C34G A70C, at most 0.5. The value for G25C C33G C61G was at most 0.5; that for C4U C5A C66U was 0.61. The value for U13A U54C was 0.934; that for U16A G41A A70U was 0.666.

For A14G A45U C61U, the yeast fitness was 0.665. On to C4U G6A G9A U13C U28C, for which the yeast fitness was at most 0.5. With G10C G51C A65C C66U, the yeast fitness was at most 0.5. C5U U26C A69C: the yeast fitness came out at 0.655.

Take C5U C11A G50C: the yeast fitness turned out to be 0.598.

On to G6C A14C C29U C34G C46U C49U C66A G68C, for which the yeast fitness was at most 0.5. Turning to G18C A65G, the yeast fitness turned out to be 0.62. Turning to G10C A45C C46A C66U, the yeast fitness came to 0.643. The value for U3A C33U A40C was at most 0.5. As for C4U C30U C34U, the yeast fitness was at most 0.5.

G9A C11U C61A: the yeast fitness stood at 0.56. For the variant C24U C30G A45C C61G, the yeast fitness was 0.568.

A43C A45U C61A C62U C66U: the yeast fitness was at most 0.5.

Regarding C24G A37G U59A G67A, the yeast fitness came out at 0.548.

As for U8G G18A G50C A65U, the yeast fitness worked out at 0.513. As for U2G C11A C24A U26A G44C G68A, the yeast fitness was at most 0.5.

As for C24U G67A, the yeast fitness was determined as 0.913. With C31G A36U A65U, the yeast fitness is 0.517.

In the case of U16C C49G C62U, the yeast fitness is 0.528. As to A15C C27U C62U, the yeast fitness is at most 0.5. Take G48C G63C A70C: the yeast fitness is at most 0.5. The value for A14G C31U A37G A45C A70G was at most 0.5; that for U7C U64A was 0.923. As for A20U U32A A65C, the figure is at most 0.5; as for A42G A65C A69C A70G, 0.577; as for C27G U32A C34A C55A, at most 0.5. With U7C U28C C55U, the yeast fitness was at most 0.5.

In the case of C24G G50C A70G, the yeast fitness is at most 0.5. Consider A40G A45C C60A, for which the yeast fitness was at most 0.5. The value for C5U A21G A42U was 0.908; that for C5A U28G A42U was at most 0.5; that for G12A A21C U59A G67A was at most 0.5.

As for U35G A45C, the yeast fitness came to 0.617. For C27A A37C G52A U59A, the yeast fitness was at most 0.5. The value for G12A U32G C46A was at most 0.5; that for A42G G68C was 0.798; that for U13A C27U G50U was 0.674. In the case of C62G G67C, the yeast fitness amounted to 0.614. Consider U26A U28A C31U G63C, for which the yeast fitness was at most 0.5. For the variant C24U C46A A57G, the yeast fitness came out at 0.749.

On to A14G A36C A57C G68A, for which the yeast fitness was at most 0.5. As for U3C A20G C24U G52A A57U C62A, the figure is at most 0.5. Regarding C4A A21G C60G G67A, the yeast fitness was at most 0.5. As for A15G A42U A57C, the figure is 0.532; as for G10C C24U C34G A65C, at most 0.5.

Regarding U8C G10C G23C C29G G51A, the yeast fitness stood at 0.72. As for U26G G48C, the figure is 0.805.

U8G A21U G68C: the yeast fitness is at most 0.5.

For the variant C5U C24G A43C A45U G52A, the yeast fitness is at most 0.5. As for A37U C61G, the figure is 0.529; as for G6A C27U, 0.785; as for A36U G38A A65C, 0.518. For C11G A21U C24U, the yeast fitness was at most 0.5. As for U3A C24G A69C, the figure is at most 0.5; as for C60U C62G A70G, 0.521. On to G9C U19C C31A, for which the yeast fitness is at most 0.5. In the case of U8C C31G A42G, the yeast fitness amounted to 0.624. G9C A15G C49A: the yeast fitness turned out to be 0.601. In the case of G10C C34A U53A U54G, the yeast fitness is at most 0.5.

With C5U G10C C27G U28C G39C C46G A69U, the yeast fitness is at most 0.5. In the case of U3C C27G C33A, the yeast fitness was 0.655. On to C30A A37G C46U A57C, for which the yeast fitness is at most 0.5. As for U2A C29A A45U U59C, the yeast fitness came to 0.575. The value for C24G C30G C62U G68C was at most 0.5; that for C22G C34U was 0.696.

G9A A20G C30U: the yeast fitness was determined as 0.71. On to C5U C33A A36C A37C A43G A70U, for which the yeast fitness was at most 0.5. With C27U A45C G48A A57U G67A, the yeast fitness was at most 0.5.
